High-throughput results deposited in PubChem by Johns Hopkins Ion Channel Center.
KCNK9 block: blocks the human KCNK9 two-pore domain potassium channel | Q9NPC2 | HEK293 KCNK9, FluxOR thallium flux fluorescence; stronger effect = lower value | B-score at 10 µM | 1.2% of 310,000 active;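 active = ratio B-score over 3 SD below the library mean, with starting fluorescence within 5 SD of its mean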;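 also: negative B-score means less thallium flux so channel inhibition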
KCNQ1 act: potentiators or activators of human KCNQ1 potassium channel | P51787 | 0.35% of 310,000 active | B-score at 10 µM | CHO-K1 KCNQ1, thallium flux FluxOR fluorescence; stronger effect = higher value;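 active = fluorescence ratio B-score, a plate-corrected score, at least three library SD, with initial intensity B-score within 5 SD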
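Assay system: CHO-K1 cells stably expressing KCNQ1; Medium: assay buffer with matched DMSO; Also added: K+/Tl+ depolarizing stimulus; Dosing: single dose; Timing: dye 90 min, compound 20 min, room temperature; Measured by: kinetic FluxOR thallium fluorescence, 10-s 1-Hz baseline, 110-s post-stimulus read; Read-out: peak-minus-minimum fluorescence over initial fluorescence, negative-control normalized, B-scored.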
hERG protect: hERG (human) protection from proarrhythmic block; CHO-hERG, FluxOR thallium flux, dofetilide IC70 present; activation (rescue from dofetilide block), less the hit threshold, % at 10 µM; 0.51% of 310,000 active; Q12809;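 active = activation above the mean of controls blocked by dofetilide plus 5 SD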;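 also: thallium influx through hERG after potassium depolarization seen as dye fluorescence rise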
KCNK3 inh: human KCNK3 channel inhibition, primary screen. O14649. AID 602410. 0.84% of 340,000 active. B-score at 10 µM. CHO-KCNK3 thallium flux, FluxOR fluorescence; stronger effect = lower value;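 active = B-score under library mean minus 4 SD, starting fluorescence ratio at most library mean plus 5 SD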;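 also: more negative B-score means stronger inhibition of thallium flux through KCNK3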
Target sequence (O14649 whole entry, looked up): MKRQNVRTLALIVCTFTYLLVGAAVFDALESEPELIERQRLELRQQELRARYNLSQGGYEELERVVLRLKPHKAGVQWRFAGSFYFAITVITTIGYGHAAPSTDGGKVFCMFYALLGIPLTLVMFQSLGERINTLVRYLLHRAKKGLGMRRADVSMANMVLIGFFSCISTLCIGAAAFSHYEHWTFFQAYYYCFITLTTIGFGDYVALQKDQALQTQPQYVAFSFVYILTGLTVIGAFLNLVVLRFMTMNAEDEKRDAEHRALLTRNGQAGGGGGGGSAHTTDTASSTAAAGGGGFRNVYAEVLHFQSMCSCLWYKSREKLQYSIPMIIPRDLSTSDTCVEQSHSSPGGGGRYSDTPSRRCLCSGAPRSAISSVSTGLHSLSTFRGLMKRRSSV
Kir21 block: inhibitors of mouse Kir2.1 inward-rectifier potassium channel; HEK293-Kir2.1, FluxOR thallium flux fluorescence; stronger effect = lower value; B-score at 10 µM; 0.85% of 310,000 active;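 active = fluorescence ratio B-score at or below minus 3 SD of library scores, with starting-brightness B-score within 2 SD, cut at about -4.2 in these data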;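 also: channel flux triggered by added potassium and thallium sulfate stimulus; B-score of peak minus minimum fluorescence over baseline after thallium stimulus; more negative B-score means stronger Kir2.1 block with less thallium influx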
KCNQ1 inh: inhibitors of human KCNQ1 potassium channel; 1.3% of 310,000 active; AID 2642; CHO-K1 KCNQ1, FluxOR thallium flux fluorescence; stronger effect = higher value; B-score at 10 µM;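 active = compounds whose thallium flux B-score, printed positive for inhibition, exceeds three library SD while starting fluorescence stays within three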;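 also: channel opened by potassium depolarization with thallium stimulus after 20 min compound exposure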
* = called active by the depositor; i = inactive; x = no result given. Hits are enriched below; roughly 3.7% of the tested compounds scored in any of these assays.

SMILES	KCNK9 block	KCNQ1 act	hERG protect	KCNK3 inh	Kir21 block	KCNQ1 inh
O=C1c2ccccc2C(=O)N1CCCCN(C(=O)c1ccc(Cl)s1)c1ccc(Cl)cc1	i	i	-7	i	0.39	i
O=C(NN1C(=O)/C(=C/c2cc([N+](=O)[O-])ccc2O)SC1=S)c1ccccc1O	i	i	-22	x	-3.6	i
COc1cccc(OC)c1C(=O)Nc1ccc2c(c1)N(S(=O)(=O)c1cccs1)CCC2	i	i	-6	i	-0.33	i
OCC1(CCOc2ccccc2)CCN(Cc2cc(Cl)ccc2O)CC1	i	i	-8	i	-4.6*	i
CCCNCC1C(Oc2ccc(Cl)cc2Cl)C(=O)N1c1cccc(C)c1C (stereo unspecified)	-6.7*	i	-19	i	0.81	i
CCOC(=O)COc1nc(-c2ccc(Cl)cc2)cc(-c2ccco2)c1C#N	i	i	0	i	-0.23	i
CCOCCCNc1nc2c(C)cccn2c(=O)c1/C=C1\SC(=S)N(C(C)CC)C1=O (stereo unspecified)	i	i	-16	i	-0.18	7*
O=C(O)Cc1ccc(NC(=O)C2CC=CCC2C(=O)O)cc1 (stereo unspecified)	i	i	8.7*	x	0.19	i
Cc1cc(Oc2ccc(C)c(Cl)c2)nc(SCC(=O)c2ccccc2)n1	-7.2*	i	-2	i	-2.4	i
CC(C)c1ccc(C(=O)N(c2ccccn2)C(C)c2ccco2)cc1 (stereo unspecified)	i	i	-7	i	-0.39	i
CCCN(CC(=O)Nc1ccc(F)c(F)c1F)C(=O)c1ccc(N2CCCC2=O)cc1	x	x	x	i	x	x
Cc1nc2c(c(C)nn2-c2ccccc2)c(C)c1CCC(=O)Nc1ccc(CN2CCCC2)cc1	i	i	-13	i	-9*	i
C[C@@H](C(=O)O)[C@H]1C[C@]1(C)[C@H](NC(=O)OCc1ccccc1)c1ccccc1	i	i	-7	i	0.57	i
COc1cccc(OC)c1OCc1cc(C2C3CCCC=C3C(C#N)=C(N)C2(C#N)C#N)c(C)cc1C (stereo unspecified)	i	i	-4	i	-1.2	7*
O=C(N/N=C/C(Br)=C/c1ccccc1)c1ccccc1[N+](=O)[O-]	-6.9*	i	-7	i	-0.02	i
CCn1c(SCC(N)=O)nc2c(c1=O)C1(CCCC1)Cc1ccccc1-2	-6.7*	i	-4	i	-3.2	i
O=C(C1COc2ccccc2O1)N1CCN(S(=O)(=O)c2ccccc2)CC1 (stereo unspecified)	i	i	-9	i	-0.17	i
CC(C)(C)c1ccc(OCCCNC2CCCC2)cc1	i	i	-12	i	-4.3*	i
O=C(NCc1ccc2c(c1)OCO2)c1ccc(CS(=O)(=O)c2cccc(C(F)(F)F)c2)o1	i	i	-16	i	-0.75	i
CC(C)(C)OC(=O)N1CCC[C@H]1c1nnc(SCc2cccc(Cl)c2)o1	i	i	-5	i	-8.6*	i
O=C1C=C(c2ccccc2)OC(=O)C1C(=O)c1ccccc1 (stereo unspecified)	i	i	5.4*	i	0.17	i
CC1CCN(C(=O)c2ccc(NS(=O)(=O)c3cccc4cccnc34)cc2)CC1	i	i	-8	i	-0.48	i
CCc1cc(/C(Cc2csc(C)n2)=N/O)c(O)cc1O	i	i	-8	i	-4.4*	i
COc1ccc2c(c1)c(/C=C/c1cc[n+](C)cc1)cn2C	-8*	i	-25	i	-7.6	i
COc1ccc(CNCC(O)(c2ccccc2)c2ccc(F)cc2)cc1OC (stereo unspecified)	i	i	-10	i	0.06	i
SMILES	KCNK9 block	KCNQ1 act	hERG protect	KCNK3 inh	Kir21 block	KCNQ1 inh
Cc1nnc(SCC(=O)Nc2sc3c(c2C(N)=O)CCC(C)C3)[nH]c1=O (stereo unspecified)	x	x	x	i	x	x
Cc1ccc(C)c2sc(NC(=O)c3ccc(N4CCCCC4)c([N+](=O)[O-])c3)nc12	-7.8*	i	-2	i	0.86	i
O=C(Nc1ccccc1)C(Cl)C(=O)c1ccccc1 (stereo unspecified)	i	i	-14	i	-8.3*	i
O=C(Nc1cccc(C(F)(F)F)c1)C(SCCO)c1ccccc1 (stereo unspecified)	-7.4*	i	-11	i	-1.3	i
Cn1ncc(N=Cc2c(O)ccc3ccccc23)c1C(=O)Nc1cccc(Cl)c1	-7.4*	i	-9	i	0.07	i
Cc1ccc(C(C[N+](=O)[O-])c2c(-c3ccccc3O)[nH][nH]c2=O)cc1 (stereo unspecified)	i	i	-7	i	-9.5*	i
CCn1c(SCC(=O)Nc2nc(-c3ccc(C)cc3)cs2)nnc1-c1ccccc1	i	i	-4	i	-0.01	i
COc1cc(C(=O)NCC(c2ccc(F)cc2)N2CCOCC2)ccc1OCc1ccccc1Cl (stereo unspecified)	i	i	-14	i	-1.4	10*
Cc1cc2nc(N)sc2cc1[N+](=O)[O-]	i	i	5.0*	i	1.7	i
Cc1ccc(C(=O)Nc2nc(=O)n(C(=O)C3CC3)s2)cc1	i	i	5.0*	i	-0.41	i
COC(=O)c1cc(=O)n(Cc2ccco2)c(=Nc2ccc(F)c(Cl)c2)s1	i	i	-6	i	-0.15	7*
O=C(NC1CCCCC1)c1cc(-c2cccs2)on1	i	i	-5	i	0.01	i
CCc1cccc(NC(=O)CCc2c(C)nn(-c3ccc(N4CCOCC4)nn3)c2C)c1	i	i	-10	i	-1.9	i
CCN(CC)c1ccc(/C=N/Nc2ccccc2)c(O)c1	i	i	-13	i	0.01	i
CCOc1ccccc1NC(C)C(=O)NC(=O)NC1CCCCC1 (stereo unspecified)	x	x	x	i	x	x
C[C@H]1[C@H](NC(=O)C(=NOC(C)(C)C(=O)O)c2csc(N)n2)C(=O)N1S(=O)(=O)O	x	x	x	i	x	x
O=C(CSc1nnc(C2CC2)n1Cc1ccccc1)c1cc2ccccc2o1	i	i	-8	i	-4.5*	i
COc1ccc(-c2cc3nc(C)cc(N4CC(C)CC(C)C4)n3n2)cc1 (stereo unspecified)	i	i	-12	i	-0.44	6*
CN(CC(=O)NCc1cccnc1)S(=O)(=O)c1ccc(F)cc1	i	i	-4	i	-0.28	i
COc1ccc(C(C)=O)cc1CSc1nnc(Nc2ccccc2C)s1	i	i	-8	i	-4.3*	i
CSc1ccc(/C=N/n2c(Cc3ccc(Br)cc3)n[nH]c2=S)cc1	i	i	155*	i	0.01	i
CC(C)CCC1(CCNC(C)c2cccs2)CCOC(C)(C)C1 (stereo unspecified)	i	i	-3	i	-2.5	i
